Test results published in ChEMBL document CHEMBL2016469, “Synthesis and evaluation of 1-(substituted)-3-prop-2-ynylureas as antiangiogenic agents” (Bioorg Med Chem Lett, 2012).
Activity calls are given as the source filed them. No cut-off for these calls is given here.

Assays:
HUVEC [1] = assay: Cytotoxicity against HUVEC at 12.5 nM after 48 hrs by MTT assay; format: cell-based; conditions: human, 0.0125 µM
HUVEC [2] = assay: Cytotoxicity against HUVEC after 48 hrs by MTT assay; format: cell-based; conditions: Homo sapiens
Procedure, shortened: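 MTT assay. HeLa and MCF-7 were tested at 1 and 100 μM. HUVEC cytotoxicity was measured the same way as for HeLa and MCF-7, to define non-cytotoxic doses for the tube-formation work. IC50 values taken as means of three independent experiments.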

HeLa [3] = assay: Cytotoxicity against human HeLa cells after 48 hrs by MTT assay; format: functional, cell-based
A-431 = assay: Cytotoxicity against human A431 cells over expressing EGFR after 48 hrs by MTT assay; format: functional, cell-based; conditions: A-431, 48 h
HUVEC [4] = assay: Angiogenic activity in HUVEC assessed as induction of tube formation at 12.5 nM after 24 hrs by hematoxylin staining analysis; format: functional, cell-based; conditions: Homo sapiens
MCF7 [5] = assay: Cytotoxicity against human MCF7 cells after 48 hrs by MTT assay; format: functional, cell-based; conditions: MCF7, 48 h
[6] = Cytotoxicity against human EAhy926 cells after 48 hrs by MTT assay; format: functional, cell-based; conditions: EA.hy 926, 48 h
MDA-MB-231 = assay: Cytotoxicity against human MDA-MB-231 cells; format: functional, cell-based
K562 = assay: Cytotoxicity against human K562 cells; format: functional, cell-based
[7] = molecular target: Platelet-derived growth factor receptor beta (Homo sapiens) (UniProt P09619); assay: Inhibition of human recombinant PDGFR-beta expressed in insect cells using Ulight-Poly GAT[EAY(1:1:1)]n as substrate at 1 uM after 60 mins by fluorescence assay
Sequence of Platelet-derived growth factor receptor beta (Homo sapiens) (P09619 whole entry): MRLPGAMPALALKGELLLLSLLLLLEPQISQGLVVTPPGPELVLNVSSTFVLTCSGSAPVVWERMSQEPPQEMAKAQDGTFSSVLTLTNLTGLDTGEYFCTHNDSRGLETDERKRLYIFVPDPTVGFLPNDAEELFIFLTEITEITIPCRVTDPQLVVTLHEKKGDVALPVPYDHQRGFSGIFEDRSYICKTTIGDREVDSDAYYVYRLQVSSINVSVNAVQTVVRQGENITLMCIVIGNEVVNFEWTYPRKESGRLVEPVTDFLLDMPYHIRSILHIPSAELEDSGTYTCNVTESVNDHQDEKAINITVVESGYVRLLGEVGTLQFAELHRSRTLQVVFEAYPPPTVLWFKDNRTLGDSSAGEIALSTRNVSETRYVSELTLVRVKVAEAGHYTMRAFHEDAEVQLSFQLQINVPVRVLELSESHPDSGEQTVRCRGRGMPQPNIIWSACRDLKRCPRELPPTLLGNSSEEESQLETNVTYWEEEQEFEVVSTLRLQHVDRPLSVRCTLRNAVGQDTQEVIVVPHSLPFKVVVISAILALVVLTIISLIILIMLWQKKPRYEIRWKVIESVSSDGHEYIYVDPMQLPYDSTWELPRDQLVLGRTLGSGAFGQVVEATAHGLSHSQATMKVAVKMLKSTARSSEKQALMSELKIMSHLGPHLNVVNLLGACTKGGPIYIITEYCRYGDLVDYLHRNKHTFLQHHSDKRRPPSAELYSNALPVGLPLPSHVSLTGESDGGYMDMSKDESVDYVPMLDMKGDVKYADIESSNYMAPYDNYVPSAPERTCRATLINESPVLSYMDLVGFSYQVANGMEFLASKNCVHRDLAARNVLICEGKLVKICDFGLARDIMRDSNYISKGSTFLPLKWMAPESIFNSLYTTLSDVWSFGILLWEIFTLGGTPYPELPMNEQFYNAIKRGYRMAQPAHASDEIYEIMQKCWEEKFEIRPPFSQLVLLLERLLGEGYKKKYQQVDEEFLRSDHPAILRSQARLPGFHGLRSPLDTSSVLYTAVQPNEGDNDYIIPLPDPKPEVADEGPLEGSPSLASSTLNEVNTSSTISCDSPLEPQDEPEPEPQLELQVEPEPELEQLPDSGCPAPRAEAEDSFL
Procedure, shortened: (§1)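 In vitro kinase assay against FGFR1, PDGFRβ or VEGFR2 with test compound at 1 μM. Read-out is the level of phosphorylation of a tyrosine kinase-specific ligand peptide substrate.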

HUVEC [8] = assay: Ratio of IC50 for cytotoxicity in HUVEC to EC50 for antiangiogenic activity in HUVEC; format: functional, Homo sapiens
Procedure, shortened: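 Ratio of HUVEC cytotoxic IC50 (MTT) to antiangiogenic ED50 from the HUVEC tube-formation assay.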

[9] = molecular target: Fibroblast growth factor receptor 1 (Homo sapiens) (UniProt P11362); assay: Inhibition of human recombinant FGFR1 expressed in insect cells using Ulight-CAGAGAIETDKEYYTVKD as substrate at 1 uM after 60 mins by fluorescence assay; procedure, shortened: as §1
Sequence of Fibroblast growth factor receptor 1 (Homo sapiens) (P11362 22-822 limits assumed): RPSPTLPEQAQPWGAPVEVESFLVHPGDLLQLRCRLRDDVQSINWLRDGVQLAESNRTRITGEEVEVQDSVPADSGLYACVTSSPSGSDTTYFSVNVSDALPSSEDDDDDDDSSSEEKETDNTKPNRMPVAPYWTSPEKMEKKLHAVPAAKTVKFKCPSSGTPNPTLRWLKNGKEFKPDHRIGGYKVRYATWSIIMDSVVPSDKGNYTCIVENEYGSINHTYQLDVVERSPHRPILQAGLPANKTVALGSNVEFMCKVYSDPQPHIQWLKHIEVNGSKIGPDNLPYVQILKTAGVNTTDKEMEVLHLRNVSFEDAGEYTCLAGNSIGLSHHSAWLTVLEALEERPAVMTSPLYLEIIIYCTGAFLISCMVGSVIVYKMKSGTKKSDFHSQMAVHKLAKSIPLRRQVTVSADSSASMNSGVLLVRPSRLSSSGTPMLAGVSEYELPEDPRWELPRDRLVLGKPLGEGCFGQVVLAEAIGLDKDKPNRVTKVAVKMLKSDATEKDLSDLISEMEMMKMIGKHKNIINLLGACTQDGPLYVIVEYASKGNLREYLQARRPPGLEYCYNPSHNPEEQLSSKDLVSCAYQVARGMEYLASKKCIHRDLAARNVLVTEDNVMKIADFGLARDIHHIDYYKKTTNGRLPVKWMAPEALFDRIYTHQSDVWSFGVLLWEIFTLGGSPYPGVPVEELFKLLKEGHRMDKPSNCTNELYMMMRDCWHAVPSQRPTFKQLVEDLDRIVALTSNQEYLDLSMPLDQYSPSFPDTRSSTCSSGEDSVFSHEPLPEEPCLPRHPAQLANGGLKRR

HUVEC [10] = assay: Antiangiogenic activity in HUVEC assessed as suppression of tube formation at 25 nM after 24 hrs by hematoxylin staining analysis; format: functional; conditions: Homo sapiens
MCF7 [11] = assay: Cytotoxicity against human MCF7 cells at 100 uM after 48 hrs by MTT assay; format: functional; conditions: MCF7, 48 h, read-out: GI
Procedure, shortened: (§2)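 MTT cytotoxicity screen against HeLa or MCF-7 cells at a single test concentration of 100 μM (screen also included 1 μM).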

HUVEC [12] = assay: Antiangiogenic activity in HUVEC assessed as suppression of tube formation after 24 hrs by hematoxylin staining analysis; format: functional, cell-based; conditions: Homo sapiens
[13] = molecular target: Vascular endothelial growth factor receptor 2 (Homo sapiens) (UniProt P35968); assay: Inhibition of human recombinant VEGFR2 expressed in insect cells using Ulight-CAGAGAIETDKEYYTVKD as substrate at 1 uM after 60 mins by fluorescence assay; procedure, shortened: as §1
Sequence of Vascular endothelial growth factor receptor 2 (Homo sapiens) (P35968 whole entry): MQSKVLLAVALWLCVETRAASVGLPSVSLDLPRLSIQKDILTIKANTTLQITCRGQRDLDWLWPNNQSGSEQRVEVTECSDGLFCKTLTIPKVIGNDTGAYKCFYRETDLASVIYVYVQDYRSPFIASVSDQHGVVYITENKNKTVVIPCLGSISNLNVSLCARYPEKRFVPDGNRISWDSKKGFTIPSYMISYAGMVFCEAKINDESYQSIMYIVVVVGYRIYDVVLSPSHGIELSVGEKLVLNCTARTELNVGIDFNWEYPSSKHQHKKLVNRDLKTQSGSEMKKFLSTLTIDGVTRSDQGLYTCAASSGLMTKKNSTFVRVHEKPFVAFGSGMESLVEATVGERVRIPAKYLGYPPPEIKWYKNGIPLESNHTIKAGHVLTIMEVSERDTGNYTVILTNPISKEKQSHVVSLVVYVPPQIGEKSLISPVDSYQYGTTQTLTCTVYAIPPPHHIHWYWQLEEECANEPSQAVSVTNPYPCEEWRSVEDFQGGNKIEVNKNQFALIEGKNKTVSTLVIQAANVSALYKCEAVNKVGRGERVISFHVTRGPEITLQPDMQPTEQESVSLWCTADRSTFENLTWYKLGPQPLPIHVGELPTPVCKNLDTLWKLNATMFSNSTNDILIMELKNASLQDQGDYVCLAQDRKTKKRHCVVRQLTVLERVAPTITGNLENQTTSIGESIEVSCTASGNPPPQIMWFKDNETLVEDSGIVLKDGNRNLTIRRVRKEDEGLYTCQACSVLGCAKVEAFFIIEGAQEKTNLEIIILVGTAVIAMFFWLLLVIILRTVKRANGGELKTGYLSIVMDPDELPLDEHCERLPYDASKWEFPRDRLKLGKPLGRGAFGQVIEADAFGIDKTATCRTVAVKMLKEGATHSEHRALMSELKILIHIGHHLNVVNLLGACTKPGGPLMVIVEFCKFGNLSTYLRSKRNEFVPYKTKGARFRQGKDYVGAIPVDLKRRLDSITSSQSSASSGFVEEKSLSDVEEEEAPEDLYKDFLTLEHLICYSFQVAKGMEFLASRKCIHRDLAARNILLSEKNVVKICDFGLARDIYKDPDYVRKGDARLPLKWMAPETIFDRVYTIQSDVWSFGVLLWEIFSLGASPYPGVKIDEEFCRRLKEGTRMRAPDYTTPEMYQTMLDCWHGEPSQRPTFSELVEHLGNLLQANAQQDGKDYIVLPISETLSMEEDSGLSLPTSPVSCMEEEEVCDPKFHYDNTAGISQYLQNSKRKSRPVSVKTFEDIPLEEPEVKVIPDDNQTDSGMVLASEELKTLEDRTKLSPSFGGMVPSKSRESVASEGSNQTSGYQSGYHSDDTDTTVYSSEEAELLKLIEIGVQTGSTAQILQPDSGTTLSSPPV

HeLa [14] = assay: Cytotoxicity against human HeLa cells at 100 uM after 48 hrs by MTT assay; format: functional; conditions: read-out: GI; procedure, shortened: as §2
HUVEC [15] = assay: Antiangiogenic activity in HUVEC assessed as suppression of tube formation at 6.25 uM after 24 hrs by hematoxylin staining analysis; format: functional; conditions: Homo sapiens
[16] = Homo sapiens, HeLa, 48 h, read-out: IC50

Compound | IC50 (HUVEC [2]) [µM] | IC50 (A-431) [µM] | IC50 (MCF7 [5]) [µM] | IC50 [6] [µM] | IC50 (HeLa [3]; [16]) [µM] | further results
C#CCNC(=O)Nc1cccc(CNCc2ccccc2)c1 | 50 | 0.318 | 343 | 192 |  | Activity (HUVEC [1]): Non-toxic; IC50 (HeLa [3]; hela): Not Active; Activity (HUVEC [4]): Active
CNC(=O)c1cc(Oc2ccc(NC(=O)Nc3ccc(Cl)c(C(F)(F)F)c3)cc2)ccn1 [SORAFENIB] |  |  |  |  |  | IC50 (MDA-MB-231): 2.5 µM
COc1cccc2c1C(=O)c1c(O)c3c(c(O)c1C2=O)C[C@@](O)(C(=O)CO)C[C@@H]3O[C@H]1C[C@H](N)[C@H](O)[C@H](C)O1 [DOXORUBICIN] |  |  |  |  | 0.19 | 
COc1ccc(N(C(=O)N(C)C)c2nnc(-c3ccccc3)s2)cc1OC |  |  |  |  |  | IC50 (K562): 3 µM
C#Cc1cccc(Nc2ncnc3cc(OCCOC)c(OCCOC)cc23)c1 [ERLOTINIB] |  | 0.055 |  |  |  | 
C#CCNC(=O)Nc1cccc(CNCc2ccc(C)cc2)c1 |  |  | 49.9 |  | 329 | 
C#CCNC(=O)Nc1cccc(CNCc2ccc(OC(F)(F)F)cc2)c1 |  |  | 283 |  | 339 | 
C#CCNC(=O)Nc1cccc(CNCc2ccc(OC)cc2)c1 |  |  | 195 |  | 392 | 
C#CCNC(=O)Nc1cccc(CCl)c1 | 20 | 0.036 | 1.48 | 10.5 | 1.55 | inhibition [7]: Active; Ratio (HUVEC [8]): 77; inhibition [9]: inactive; inhibition at 0.025 µM (HUVEC [10]): 21.2%; inhibition of growth at 100 µM (MCF7 [11]): 85.2%; EC50 (HUVEC [12]): 0.26 µM; inhibition [13]: inactive; inhibition of growth at 100 µM (HeLa [14]): 86.9%
C#CCNC(=O)Nc1cccc(COc2ccc(C(=O)OC)cc2)c1 | 100 | 0.215 | 74.9 | 78.2 | 12.3 | Ratio (HUVEC [8]): 6; inhibition [9]: inactive; inhibition at 6.25 µM (HUVEC [15]): 46.5%; EC50 (HUVEC [12]): 17.5 µM; inhibition [13]: inactive
